We go through 94 compounds from ChEMBL document CHEMBL4513216, “Probing the Open Global Health Chemical Diversity Library for Multistage-Active Starting Points for Next-Generation Antimalarials” (ACS Infect Dis, 2020).

A short description of the series: Toxicity liver stage against HepG2, at 10uM. It is filed as cell-based. Further details: test concentration 10 uM, cell line HepG2-A16-CD81EGFP. To be noted: human, HepG2-A16-CD81EGFP cells; read-out: INHIBITION
The gist of the method:
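Uninfected HepG2-A16-CD81EGFP cells, 3 × 10^3 per well, 1536-well, plated on prespotted compound at 10 μM final, parasite-free screening media added to match infected plates; puromycin 10 μM positive, DMSO 0.5% negative; run in parallel with 48 h PbLuc assay at 37 °C, 5% CO2; viability by CellTiter-Glo luminescence, normalized to controls.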
Regarding `Cn1c2ccccc2c2ncn(CCN3CCOCC3)c(=O)c21`, the cytotoxicity at 10 µM was 15.7%.

With `CCC1(CC)Cc2ccccc2-c2nc(NCCO)[nH]c(=O)c21`, the cytotoxicity at 10 µM is -7.17%.

For the compound `Cc1c(CNCc2nn(-c3ccccc3)c3c2CCC3)cc(C#N)n1C`, the cytotoxicity at 10 µM is 13.3%.

For the compound `CCOC(=O)CNC(=O)NCc1cc(C)n(-c2ccccc2OC)c1C`, the cytotoxicity at 10 µM was 13.3%.

Regarding `CN(CCC(O)c1ccccc1)Cc1nc(-c2ccccc2)no1` (centres undefined), the cytotoxicity at 10 µM turned out to be 7.86%.

For `CCN1C[C@H]2CCN(C(=O)c3cc[nH]n3)CC[C@H]2S1(=O)=O`, the cytotoxicity at 10 µM worked out at 12.2%.

For the compound `O=C1[C@H]2CN(c3ncccn3)C[C@H]2CN1CC1CC1`, the cytotoxicity at 10 µM was determined as 4.41%.

Consider `O=C(O)C1CCCN(C(=O)CCn2ccc3c(Cl)cccc32)C1` (centres undefined), for which the cytotoxicity at 10 µM was determined as 11%.

As for `CC(=O)Nc1nc(-c2ccc(F)cc2)c[nH]1`, the cytotoxicity at 10 µM stood at 2.41%.

As for `O=C(NCCN1CCOCC1)c1ccc(-n2ccc3ccccc32)s1`, the cytotoxicity at 10 µM was -1.27%.

For `CCOC(=O)C1CCN(c2cc(C(=O)N3CCOCC3)nc(C)n2)CC1`, the cytotoxicity at 10 µM was -1.07%.

In the case of `Cc1nnc(Nc2cccc(C3CCCN(Cc4ncc[nH]4)C3)n2)s1` (centres undefined), the cytotoxicity at 10 µM was -5.5%.

As for `Cc1cccc(Nc2cccc(C3CCCN(Cc4ncc[nH]4)C3)n2)n1` (centres undefined), the cytotoxicity at 10 µM is -24.1%.

On to `Cc1ccc(S(=O)(=O)N2C[C@H]3C[C@H](NC(=O)c4cc[nH]n4)[C@H]3C2)cc1`, for which the cytotoxicity at 10 µM worked out at 81.4%.

In the case of `COCCN1C(=O)CO[C@H]2CN(Cc3ccccc3Cl)C[C@@H]21`, the cytotoxicity at 10 µM is -6.55%.

Turning to `CN(CC(=O)NCC(F)(F)F)C(=O)c1ccc(C(=O)OC(C)(C)C)cc1`, the cytotoxicity at 10 µM was determined as 0.68%.

As for `O=C(NCc1ccc(CN2CCCC2)cc1)NC1(CO)CCCC1`, the cytotoxicity at 10 µM is -63.4%.

On to `CNC(=O)Cc1ccc(NC(=O)NCc2ncc(C)s2)cc1`, for which the cytotoxicity at 10 µM is 7.34%.

For the compound `O=C(NC1CCN(C2CC2)CC1)c1cc(Cl)ccc1-n1cnnn1`, the cytotoxicity at 10 µM came out at 3.43%.

For the compound `Cc1noc(C)c1CN(C)Cc1csc(-c2ncccn2)n1`, the cytotoxicity at 10 µM amounted to 16.5%.

Take `CCCc1ncc(C(=O)N2CCOc3ncccc32)s1`: the cytotoxicity at 10 µM came to 11.6%.

`Cc1nccn1-c1ccc(C(C)NCCC(C)C)cc1` (centres undefined): the cytotoxicity at 10 µM turned out to be 15.9%.

As for `COCCNc1ccccc1CNC(=O)NCc1ccc(C)s1`, the cytotoxicity at 10 µM amounted to 4.38%.

As to `CCc1ccc(C2CCCCCN2C(=O)CNC(=O)C2CC2)o1` (centres undefined), the cytotoxicity at 10 µM is -7.25%.

On to `COc1ccc(CCN(C)CCS(=O)(=O)c2ccc(Cl)cc2)cc1OC`, for which the cytotoxicity at 10 µM is 35.4%.

`Fc1ccc(CNCc2nnc3n2CC(C(F)(F)F)CC3)cc1` (centres undefined): the cytotoxicity at 10 µM turned out to be 6.71%.

`CNS(=O)(=O)c1cccc(C(C)NCc2ccc(C)c(C)c2)c1` (centres undefined): the cytotoxicity at 10 µM came to 3.92%.

For `Cc1ccc(N2CCCC(NCCS(C)(=O)=O)C2)nn1` (centres undefined), the cytotoxicity at 10 µM is -5.26%.

As for `CN(Cc1ccco1)Cc1ccccc1CNC(=O)c1cnccn1`, the cytotoxicity at 10 µM is 17.1%.

`CN(C)CCN(Cc1ccc(C(F)(F)F)cc1)C(=O)c1cc[nH]n1`: the cytotoxicity at 10 µM amounted to 3.95%.

On to `NS(=O)(=O)N1CCc2ccc(NC(=O)CC(F)(F)F)cc21`, for which the cytotoxicity at 10 µM amounted to 6.15%.

Turning to `O=C(COc1cccc2c1CCC2=O)NCCc1cccs1`, the cytotoxicity at 10 µM worked out at 0.79%.

With `Cc1cc(=O)n2ncnc2n1CC(O)c1ccccc1` (centres undefined), the cytotoxicity at 10 µM was -7.82%.

As to `Fc1ccc(CNCCn2cccn2)c(Cl)c1`, the cytotoxicity at 10 µM is -1.26%.

As to `Cc1nc(C)c(C(=O)NCCOc2ccc(C(F)(F)F)cn2)o1`, the cytotoxicity at 10 µM was 2.42%.

Regarding `OCc1cc2ccccc2nc1NC1CC=CC1`, the cytotoxicity at 10 µM was -56%.

In the case of `Cc1ccsc1CNC(=O)Nc1ccn(CCN2CCOCC2)n1`, the cytotoxicity at 10 µM was 8.28%.

For the compound `O=C1CCc2cc(S(=O)(=O)NC(=O)c3ccc4c(c3)COC4)ccc2N1`, the cytotoxicity at 10 µM was found to be 4.82%.

As to `CCC1CN(C)c2ccccc2CN1C(=O)Nc1ccccc1OC` (centres undefined), the cytotoxicity at 10 µM was -1.87%.

As to `C=C(C)COCCNC(=O)Nc1cccc(Cn2nc(C)nc2C)c1`, the cytotoxicity at 10 µM came out at 7.64%.

For the compound `O=C(CCc1ccco1)NS(=O)(=O)Cc1ccon1`, the cytotoxicity at 10 µM amounted to 9.99%.

With `Cc1cc(Br)cnc1NCCN1CCC(N(C)C)CC1`, the cytotoxicity at 10 µM is -10.6%.

On to `Cc1nn(C)c(Oc2cccc(F)c2)c1NC(=O)C1CCOCC1`, for which the cytotoxicity at 10 µM was -3.91%.

For the compound `CCN(CC)c1ccc(CNS(=O)(=O)C2CCOCC2)cc1F`, the cytotoxicity at 10 µM is -13.4%.

`O=C(Nc1ccc(N2CCCC2)nc1)N1CCc2ccccc2C1`: the cytotoxicity at 10 µM is -10.2%.

Consider `CCOCC(=O)N1C[C@@H]2COC[C@]2(c2nc(C)no2)C1`, for which the cytotoxicity at 10 µM was -90.9%.

On to `COC1COC2(CCN(C(=O)c3ccccc3F)CC2)C1` (centres undefined), for which the cytotoxicity at 10 µM was -92.4%.

Regarding `Cc1occc1C(=O)N1C[C@@H]2CCCO[C@@H]2[C@H](NC(=O)CC2CC2)C1`, the cytotoxicity at 10 µM was -102%.

As for `Cc1cccc(-c2nnn3c2COC(CNC(=O)N2CCCC2)C3)c1` (centres undefined), the cytotoxicity at 10 µM is -94.5%.

In the case of `CNC(=O)N1CC[C@@H]2CN(Cc3cccc(OC)c3)S(=O)(=O)[C@@H]2CC1`, the cytotoxicity at 10 µM was -108%.

As for `c1cc(CN2CCOCC3(CCNCC3)C2)ccn1`, the cytotoxicity at 10 µM is -71%.

Consider `COc1cc(C(=O)NCc2cc(N3CCOCC3)ncn2)ccn1`, for which the cytotoxicity at 10 µM was -10.8%.

With `Cn1ncc(N2CCC(CNC3CC(c4ccccc4)C3)CC2)cc1=O` (centres undefined), the cytotoxicity at 10 µM is -2.15%.

Take `NC(=O)c1ccc(-n2ccnc2-c2cccc(O)c2)cc1N1CCCC1`: the cytotoxicity at 10 µM stood at 15.8%.

On to `CCc1nc(C)c(C(=O)N2C[C@@H](C(=O)O)[C@H](C3CC3)C2)s1`, for which the cytotoxicity at 10 µM worked out at 3.41%.

With `Cn1ccnc1C1CCN(S(=O)(=O)c2ccc3[nH]c(=O)[nH]c3c2)CC1`, the cytotoxicity at 10 µM amounted to 4.82%.

Take `Cc1cc(CC(C)Nc2ncc(C)c(N(C)C)n2)[nH]n1` (centres undefined): the cytotoxicity at 10 µM is -7.85%.

As to `CCc1nc(CNc2nc3c(s2)c(C)nn3C)cs1`, the cytotoxicity at 10 µM is -72%.

With `O=C(c1cc(=O)n(-c2ccccc2)[nH]1)N1CCOC(C(F)(F)F)C1` (centres undefined), the cytotoxicity at 10 µM amounted to 3.32%.

On to `C/C=C(\C)CN1C[C@H](NC(=O)CCOC)[C@@H](c2ccc(C)o2)C1`, for which the cytotoxicity at 10 µM came out at 7.06%.

Regarding `COc1cccc(CC(=O)N2CCc3ncnc(NCCO)c3CC2)c1`, the cytotoxicity at 10 µM was -4.12%.

Turning to `Cc1c(C(C)NCC2CCCC2)cnn1-c1ccc(F)cc1F` (centres undefined), the cytotoxicity at 10 µM came to 9%.

As for `CN(C)c1ccc(C(=O)NCCCc2ccccn2)cn1`, the cytotoxicity at 10 µM is -54%.

`c1cc(CN2CCC(c3nnc4n3CCCCC4)CC2)c2nonc2c1`: the cytotoxicity at 10 µM is -1.08%.

In the case of `Cc1csc2c(N3CCNC(C(=O)Nc4ccc(F)cc4)C3)ncnc12` (centres undefined), the cytotoxicity at 10 µM was found to be 12.7%.

For the compound `COc1cccc2c1OCC(NCc1cnn(-c3ccccc3)c1)C2` (centres undefined), the cytotoxicity at 10 µM is -0.517%.

For `COc1coc(CN2CCCC(CCc3ccc(F)c(F)c3)C2)cc1=O` (centres undefined), the cytotoxicity at 10 µM turned out to be 1.95%.

Regarding `Cc1cccc(N2CCC(N3CCC4(CN(C)C(=O)O4)C3)CC2)c1C` (centres undefined), the cytotoxicity at 10 µM is -11.8%.

For `CN(C)Cc1ccc(C(=O)N2CCCC(COc3ccc(F)cc3)C2)o1` (centres undefined), the cytotoxicity at 10 µM was -12.9%.

With `CNC(=O)C(C)(C)NC(=O)c1cc(COc2ccccc2OC)[nH]n1`, the cytotoxicity at 10 µM came to 1.6%.

For the compound `CCc1cnc(N)nc1NCCCn1cc(Cl)cn1`, the cytotoxicity at 10 µM worked out at 3.5%.

With `CN(Cc1ccccc1Cl)C(C(=O)O)c1ccc(F)c(CO)c1` (centres undefined), the cytotoxicity at 10 µM was -46.4%.

On to `Cc1nccc(N[C@H]2CN(C(=O)CN3CCCC3=O)C[C@@H]2C(C)C)n1`, for which the cytotoxicity at 10 µM is -2.14%.

Turning to `CN1CCN([C@H]2CCN(C(=O)c3cc(Cl)cn3C)C[C@H]2CCCO)CC1`, the cytotoxicity at 10 µM was found to be 0.174%.

For the compound `CCN(C)S(=O)(=O)N[C@H]1CN(c2ccc(F)cn2)C[C@@H]1C(C)C`, the cytotoxicity at 10 µM stood at 10.8%.

For the compound `COCCN1CCC(CN(C)c2nc3c(s2)c(C)nn3C)CC1`, the cytotoxicity at 10 µM stood at 0.992%.

For `CCSC(C)C(=O)N1CCC(c2nn(C)c(=O)n2-c2ccccc2)CC1` (centres undefined), the cytotoxicity at 10 µM was 0.299%.

With `COc1ncc(CN(CCN(C)C)Cc2ccc(C)s2)cn1`, the cytotoxicity at 10 µM was -50.3%.

As to `Cc1cccc(C(=O)Nc2ccc(OC3CCN(C)CC3)cc2)c1`, the cytotoxicity at 10 µM was -26.1%.

`O=C(c1ccc(Cl)o1)N1CCCC(c2cc(C(F)(F)F)[nH]n2)C1` (centres undefined): the cytotoxicity at 10 µM amounted to 2.14%.

Take `Cc1noc(C)c1C(=O)NCc1ccnc(OCC(F)(F)F)c1`: the cytotoxicity at 10 µM is -0.421%.

Turning to `Cn1nc(COc2cncnc2)c2c1CCN(Cc1ccco1)C2`, the cytotoxicity at 10 µM was 9.64%.

For the compound `CC(C)C(=O)N1CCC2(CC1)COCCN2Cc1ccc(F)cc1`, the cytotoxicity at 10 µM was -60.9%.

Regarding `O=C(NCc1cnc2n1CCN(Cc1ccoc1)C2)c1ccno1`, the cytotoxicity at 10 µM was -93%.

Take `CCOC1COC2(CCN(C(=O)c3cccc(C)n3)CC2)C1` (centres undefined): the cytotoxicity at 10 µM turned out to be 6.24%.

For the compound `COc1cccc([C@H]2CN(C(C)=O)[C@@H]3CCN(Cc4ccsc4)C[C@H]23)c1`, the cytotoxicity at 10 µM was -9.19%.

Turning to `CCn1cc2c(n1)CN(Cc1cnn(C)c1)CC2COCC1CC1` (centres undefined), the cytotoxicity at 10 µM was -80.4%.

Take `COc1ccc(CNc2c(C)nn(C(C)C)c2C)cc1OC`: the cytotoxicity at 10 µM was -38.5%.

With `Cc1cccc(CO[C@@H]2CO[C@@]3(CCN(S(=O)(=O)N(C)C)C3)C2)n1`, the cytotoxicity at 10 µM stood at 4.14%.

In the case of `CN(C)CCNC(=O)c1cc(-c2cnc(N3CCCC3)nc2)cn1C`, the cytotoxicity at 10 µM was 15.7%.

Turning to `c1cncc(N2CCCC3(CN(Cc4cccs4)CCO3)C2)c1` (centres undefined), the cytotoxicity at 10 µM came out at 11.5%.

Turning to `CN(C)C1CCN(C(=O)c2cc(-c3ccn(C)n3)n3ccccc23)CC1`, the cytotoxicity at 10 µM is -117%.

Consider `O=C(Nc1cccnc1)[C@H]1C[C@H]2CN(Cc3ccc(F)cc3)C[C@@H]1O2`, for which the cytotoxicity at 10 µM is -82.9%.

Turning to `O=S(=O)(c1cccc(F)c1)N1C[C@H]2CC[C@@H](C1)N(Cc1ccccc1)C2`, the cytotoxicity at 10 µM is -3.03%.
